Activity calls are given as the source filed them. The rule behind the calls is not given here.
system: L929; test: Inhibition of zVAD.fmk-induced necroptosis in mouse L929 cells assessed as cell viability at 30 uM after 24 hrs; assay type: functional, cell-based
How it was run: (§1)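 L929 cells, 100000 cells/mL, challenged with 10 ng/mL human TNF-α or 100 µM zVAD.fmk alongside compound at 30 µM or DMSO, 24 h, 37 °C, 5% CO2; final DMSO 0.5%, duplicates. Viability by luminescent ATP assay, corrected for nonspecific compound toxicity; mean % viability ± SD from two independent experiments.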

Structure (SMILES) | Activity
COc1ccc([C@H]2[C@H]3CCc4ccc(OC)cc4C3=NN2C(C)=O)cc1 | inactive
CN1C(=O)N[C@H](Cc2c[nH]c3c(Cl)cccc23)C1=O (racemic) | Active

system: L929; test: Inhibition of TNF alpha-induced necroptosis in mouse L929 cells assessed as cell viability at 30 uM after 24 hrs; assay type: functional, cell-based; how it was run: as §1

Structure (SMILES) | Activity
COc1ccc([C@H]2[C@H]3CCc4ccc(OC)cc4C3=NN2C(C)=O)cc1 | Active
CN1C(=O)N[C@H](Cc2c[nH]c3c(Cl)cccc23)C1=O (racemic) | Active

system: Jurkat; test: Inhibition of TNF alpha-induced necroptosis in FADD-deficient variant human Jurkat T cells assessed as cell viability after 24 hrs; assay type: functional, cell-based
How it was run: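 FADD-deficient human Jurkat T cells at 500000 cells/mL exposed to 10 ng/mL human TNF-α plus compound at 11 concentrations (0.029–100 µM), each in duplicate, 24 h, 37 °C, 5% CO2; final DMSO 0.5%. ATP luminescence viability expressed relative to compound alone (TNF/compound signal ratio). EC50 from variable-slope sigmoid nonlinear regression; two independent experiments unless noted.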

Structure (SMILES) | EC50 [µM]
COc1ccc2c(c1)C1=NN(C(C)=O)[C@@H](c3ccc([N+](=O)[O-])cc3)[C@H]1CC2 | 1.8
COc1cc2c(cc1OC)C1=NN(C(C)=O)[C@@H](c3ccc(F)cc3)[C@H]1CC2 | > 100
COc1ccc2c(c1)CC[C@H]1C2=NN(C(C)=O)[C@H]1c1ccc(F)cc1 | > 100
CNC(=S)N1N=C2c3cc(OC)ccc3CC[C@@H]2[C@@H]1c1ccc(OC)cc1 | 7.9
COc1ccc2c(c1)C1=NN(C(C)=O)[C@@H](c3ccc(F)cc3)[C@H]1CO2 | 4.8
COc1ccc([C@H]2[C@H]3CCc4ccc(OCc5ccccc5)cc4C3=NN2C(C)=O)cc1 | 5
CCC(=O)N1N=C2c3cc(OC)ccc3CC[C@@H]2[C@@H]1c1ccc(OC)cc1 | 0.15
COc1ccc([C@H]2[C@H]3CCc4ccc(OC)cc4C3=NN2C(N)=S)cc1 | 8.8
COc1ccc([C@H]2[C@@H]3CCc4ccc([N+](=O)[O-])cc4C3=NN2C(C)=O)cc1 | > 100
COc1ccc([C@H]2[C@H]3C[C@H](N)c4ccc(OC)cc4C3=NN2C(C)=O)cc1 | 1.2
COc1ccc2c(c1)C1=NN(C(C)=O)[C@@H](c3ccc(OCc4ccccc4)cc3)[C@H]1CC2 | > 100
COc1ccc([C@H]2[C@H]3CCc4ccc(OC)cc4C3=NN2C=O)cc1 | 0.92
COc1ccc([C@H]2[C@H]3CCc4ccc(F)cc4C3=NN2C(C)=O)cc1 | 0.28
CC(=O)N1N=C2c3ccccc3CC[C@@H]2[C@@H]1c1ccc(F)cc1 | 5.4
COc1ccc([C@H]2[C@H]3CCc4ccc(OC)cc4C3=NN2C(=N)N)cc1 | > 100
COc1ccc2c(c1)C1=NN(C(C)=O)[C@@H](c3ccc4c(c3)OCCO4)[C@H]1CC2 | 2.1
COc1ccc2c(c1)C1=NN(C(C)=O)[C@@H](c3ccccc3OC)[C@H]1CC2 | > 100
CC(=O)N1N=C2c3cc(C)ccc3OC[C@H]2[C@@H]1c1ccc(F)cc1 | > 100
COc1ccc([C@H]2[C@H]3CCc4c(OC)cccc4C3=NN2C(C)=O)cc1 | > 100
COc1ccc([C@H]2[C@H]3CCc4ccccc4C3=NN2C(C)=O)cc1 | 0.84

Structure (SMILES) | EC50 [µM]
COc1ccc2c(c1)C1=NN(C(C)=O)[C@@H](c3ccc(SC)cc3)[C@H]1CC2 | 1.1
COc1ccc2c(c1)C1=NN(C(C)=O)[C@@H](c3ccc(F)cc3)[C@H]1CC2 | 0.96
COc1ccc([C@H]2[C@H]3CCc4ccc(OCCN5CCOCC5)cc4C3=NN2C(C)=O)cc1 | > 50
COc1ccc([C@H]2[C@H]3CCc4cccc(OC)c4C3=NN2C(C)=O)cc1 | > 50
COc1ccc2c(c1)C1=NN(C(C)=O)[C@@H](c3ccc4c(c3)OCO4)[C@H]1CC2 | 2.6
COc1ccc2c(c1)C1=NN(C(C)=O)[C@@H](c3ccc(F)cc3)[C@@H]1CC2 | 3.7
COc1ccc([C@H]2[C@@H]3CCc4ccc(F)cc4C3=NN2C(C)=O)cc1 | 2.7
CC(=O)N1N=C2c3cc(O)ccc3CC[C@@H]2[C@@H]1c1ccc(O)cc1 | > 100
COc1ccc([C@H]2[C@H]3CCc4ccc(OC)cc4C3=NN2C(=O)COC(C)=O)cc1 | 3.1
CC(=O)N1N=C2c3cc(C)ccc3OC[C@@H]2[C@@H]1c1ccc(F)cc1 | 11.6
COc1ccc([C@H]2[C@H]3C[C@H](N(C)C)c4ccc(OC)cc4C3=NN2C(C)=O)cc1 | 5.1
CN1C(=O)N[C@H](Cc2c[nH]c3c(Cl)cccc23)C1=O (racemic) | 0.21
COc1ccc2c(c1)CC[C@@H]1C2=NN(C(C)=O)[C@H]1c1ccc(F)cc1 | > 100
COCC(=O)N1N=C2c3cc(OC)ccc3CC[C@@H]2[C@@H]1c1ccc(OC)cc1 | 0.44
COc1ccc([C@H]2[C@H]3CCc4ccc([N+](=O)[O-])cc4C3=NN2C(C)=O)cc1 | 3.5
COc1ccc([C@H]2[C@H]3CCc4ccc(OC)cc4C3=NN2C(N)=O)cc1 | 4.3
COc1ccc2c(c1)C1=NN(C(C)=O)[C@@H](c3cccc(F)c3)[C@H]1CC2 | 0.68
CCN1N=C2c3cc(OC)ccc3CC[C@@H]2[C@@H]1c1ccc(OC)cc1 | > 100
COc1ccc2c(c1)C1=NN(C(C)=O)[C@@H](c3ccc(O)cc3)[C@H]1CC2 | 5.9

— ChEMBL document CHEMBL1142998, “Structure-activity relationship study of tricyclic necroptosis inhibitors” (J Med Chem, 2007)
